# Measured values gathered from unrelated publications.
# Each line is one published result; the experiments were not run side by side.
SMILES,organism,test,test system,conditions,endpoint,result
O=[N+]([O-])c1ccc(-c2nc(-c3ccc(Oc4ccccc4)cc3)no2)cc1,Enterococcus faecium,"microbial growth, broth dilution",,24 h,MIC,> 32 µg/mL
CN1CCC(n2cnc(-c3ccc(F)cc3)c2-c2ccnc(Nc3ccccc3)n2)CC1,Trypanosoma brucei,parasite growth,,,EC50,501 nM
Cl.NCCCc1ccc(Oc2ccc(-c3noc(-c4ccc(O)cc4)n3)cc2)cc1,Enterococcus faecium,"microbial growth, broth dilution",,24 h,MIC,2 µg/mL
CC1=C(C(=O)Nc2cc3cn[nH]c3cc2F)C(c2ccc(C(F)(F)F)cc2)CC(=O)N1 (stereo not drawn),Plasmodium berghei,"parasite growth, luciferase",human,liver stage,IC50,4700 nM
CS(=O)(=O)NCc1cccc(-n2c(/C=C/c3ccc(C#N)cc3)nc3ccccc3c2=O)c1,Enterococcus faecium,"microbial growth, broth dilution",NCTC7171,,MIC,> 128 µg/mL
CCN(Cc1cnc2nc(N)nc(N)c2n1)c1ccc(C(=O)N2CCC(C(=O)OC)CC2)cc1,Trypanosoma brucei,"parasite growth, resazurin",,"10 µM, 72 h",inhibition,31%
N#Cc1ccc(/C=C/c2nc3ccncc3c(=O)n2-c2cccc(C(=O)O)c2)cc1,Enterococcus faecium,"microbial growth, broth dilution",NCTC7171,,MIC,> 128 µg/mL
O=C(O)c1cn(C2CC2)c2cc(N3CCNCC3)c(F)cc2c1=O,Mycobacterium intracellulare,"microbial growth, resazurin",ATCC23068,,IC50,0.4 µg/mL
CC(C)Nc1cccc(-n2c(/C=C/c3ccc(C#N)cc3)nc3ccccc3c2=O)c1,Enterococcus faecium,"microbial growth, broth dilution",NCTC7171,,MIC,> 128 µg/mL
CC(C)Oc1c(NC(=O)c2ccc(NC(=O)c3ccc(NC(=O)[C@H](CC(N)=O)NC(=O)c4ccc(NC(=O)c5ccc(C#N)cn5)cc4)cc3)c(OC(C)C)c2O)ccc(C(=O)O)c1O,Citrobacter freundii,microbial growth,DSM30039,,MIC,0.5 µg/mL
COc1cc(C=NNc2ncnc3c2cnn3-c2ccccc2)ccc1O,Trypanosoma brucei,parasite growth,,,EC50,1580 nM
C=CCCCCCCCCCCCC(O)CC(O)CO (stereo not drawn),Mycobacterium intracellulare,"microbial growth, resazurin",ATCC23068,,IC50,> 200 µg/mL
COc1cc(/C=N/Nc2ncnc3c2cnn3C(C)C)ccc1O,Trypanosoma brucei,parasite growth,,,EC50,1000 nM
C[N+](C)(C)CCc1ccc(Oc2ccc(-c3noc(-c4ccc(O)cc4)n3)cc2)cc1.[I-],Enterococcus faecium,"microbial growth, broth dilution",,24 h,MIC,8 µg/mL
C[C@@H]1[C@H](O)[C@@H](C)/C=C/C=C/C=C/C=C/C=C/C=C/C=C/[C@H](O[C@@H]2O[C@H](C)[C@@H](O)[C@H](N)[C@@H]2O)C[C@@H]2O[C@](O)(C[C@@H](O)C[C@@H](O)[C@H](O)CC[C@@H](O)C[C@@H](O)CC(=O)O[C@H]1C)C[C@H](O)[C@H]2C(=O)O,Candida albicans,microbial killing,ATCC90028,,MFC,1.35 µM
COC(=O)Nc1cccc(-n2c(/C=C/c3ccc(C#N)cc3)nc3ccccc3c2=O)c1,Enterococcus faecium,"microbial growth, broth dilution",NCTC7171,,MIC,> 128 µg/mL
O=C(O)c1cn(C2CC2)c2cc(N3CCNCC3)c(F)cc2c1=O,Mycobacterium intracellulare,microbial growth,ATCC23068,,IC50,0.3 µg/mL
CCCCCCCCCC(=O)N[C@@H](Cc1c[nH]c2ccccc12)C(=O)N[C@H](CC(N)=O)C(=O)N[C@@H](CC(=O)O)C(=O)N[C@@H]1C(=O)NCC(=O)N[C@@H](CCCN)C(=O)N[C@@H](CC(=O)O)C(=O)N[C@H](C)C(=O)N[C@@H](CC(=O)O)C(=O)NCC(=O)N[C@H](CO)C(=O)N[C@@H]([C@H](C)CC(=O)O)C(=O)N[C@@H](CC(=O)c2ccccc2N)C(=O)O[C@@H]1C,Enterococcus faecium,"microbial growth, broth dilution",,24 h,MIC,2 µg/mL
C[C@@H]1[C@H](O)[C@@H](C)/C=C/C=C/C=C/C=C/C=C/C=C/C=C/[C@H](O[C@@H]2O[C@H](C)[C@@H](O)[C@H](N)[C@@H]2O)C[C@@H]2O[C@](O)(C[C@@H](O)C[C@@H](O)[C@H](O)CC[C@@H](O)C[C@@H](O)CC(=O)O[C@H]1C)C[C@H](O)[C@H]2C(=O)O,Candida albicans,"microbial growth, broth dilution",ATCC90028,,IC50,0.27 µg/mL
N#Cc1ccc(/C=C/c2nc3ccccc3c(=O)n2-c2cccc(C(=O)NCc3cccnc3)c2)cc1,Enterococcus faecium,"microbial growth, broth dilution",NCTC7171,,MIC,> 128 µg/mL
CS(=O)(=O)CCNCc1nc(-c2ccc3ncnc(Nc4ccc(OCc5cccc(C(F)(F)F)c5)cc4)c3c2)cs1,Trypanosoma brucei,parasite growth,,,EC50,3160 nM
CC(C)Oc1c(NC(=O)c2ccc(NC(=O)[C@H](CC(N)=O)NC(=O)c3ccc(NC(=O)c4ccc(C#N)cc4)cc3)cc2)ccc(C(=O)Nc2ccc(C(=O)O)cc2)c1O,Citrobacter freundii,microbial growth,DSM30039,,MIC,≤ 0.03 µg/mL
CC(=O)OCC#Cc1ccc(/C=C/c2nc3ccccc3c(=O)n2-c2cccc(C(=O)O)c2)cc1,Enterococcus faecium,"microbial growth, broth dilution",NCTC7171,,MIC,> 128 µg/mL
NS(=O)(=O)c1ccc(N/N=C2\C(=O)Nc3ccc(Cl)cc32)cc1,Trypanosoma brucei,parasite growth,,,EC50,1580 nM
CC(C)Oc1c(NC(=O)c2ccc(NC(=O)[C@H](CC(N)=O)NC(=O)c3ccc(NC(=O)c4ccc(C#N)cn4)cc3)cc2)ccc(C(=O)Nc2ccc(C(=O)O)cc2)c1O,Citrobacter freundii,microbial growth,DSM30039,,MIC,≤ 0.03 µg/mL
CCn1c(-c2nonc2N)nc2c(C#CC(C)(C)O)ncc(OC3CCNCC3)c21,Plasmodium berghei,"parasite growth, luciferase",human,liver stage,IC50,7300 nM
CCCCCCCCCCCCCC(O)CC(O)CO (stereo not drawn),Mycobacterium intracellulare,"microbial growth, resazurin",ATCC23068,,IC50,> 200 µg/mL
O=C(Nc1ccc(Oc2ccc3nc(NC(=O)c4ccco4)[nH]c3c2)cc1)Nc1cc(C(F)(F)F)ccc1F,Trypanosoma brucei,parasite growth,,,EC50,2510 nM
O=C(Nc1ccccc1-c1ccc(F)c(F)c1)c1nccnc1C(F)(F)F,Alternaria brassicicola,microbial growth,,,EC50,0.057 µg/mL
NS(=O)(=O)c1ccc(NC=C2C(=O)Nc3ccc4ncsc4c32)cc1,Trypanosoma brucei,parasite growth,,,EC50,12600 nM
CC(CN)c1ccc(Oc2ccc(-c3noc(-c4ccc(O)cc4)n3)cc2)cc1.Cl (racemic),Enterococcus faecium,"microbial growth, broth dilution",,24 h,MIC,4 µg/mL
NC(=O)c1cccc(-n2c(/C=C/c3ccc(Cl)cc3)nc3ccncc3c2=O)c1,Enterococcus faecium,"microbial growth, broth dilution",NCTC7171,,MIC,> 128 µg/mL
Cl.NCCc1ccccc1Oc1ccc(-c2noc(-c3ccc(O)cc3)n2)cc1,Enterococcus faecium,"microbial growth, broth dilution",,24 h,MIC,8 µg/mL
NC(=O)c1cccc(-n2c(/C=C/c3ccc(F)cc3)nc3ccccc3c2=O)c1,Enterococcus faecium,"microbial growth, broth dilution",NCTC7171,,MIC,> 128 µg/mL
Oc1ccc(-c2nc(-c3ccc(Oc4ccccc4)cc3)no2)cc1,Enterococcus faecium,"microbial growth, broth dilution",,24 h,MIC,2 µg/mL
N#CCNC(=O)c1ccc(-c2ccnc(Nc3ccc(N4CCOCC4)cc3)n2)cc1,Plasmodium berghei,"parasite growth, luciferase",human,liver stage,IC50,550 nM
O=C(O)Cc1cccc(Oc2ccc(-c3noc(-c4ccc(O)cc4)n3)cc2)c1,Enterococcus faecium,"microbial growth, broth dilution",,24 h,MIC,> 32 µg/mL
NS(=O)(=O)c1ccc(N/N=C2\C(=O)Nc3ccc4ncccc4c32)cc1,Trypanosoma brucei,parasite growth,,,EC50,79.4 nM
COc1cc2ncn(-c3cc(O[C@H](C)c4ccccc4Cl)c(C(N)=O)s3)c2cc1OC,Plasmodium berghei,"parasite growth, luciferase",human,liver stage,IC50,7000 nM
